Measured values taken from ChEMBL document CHEMBL1961794, “Regulation of circadian behaviour and metabolism by synthetic REV-ERB agonists” (Nature, 2012).
Active and inactive are the calls of the source. No cut-off for these calls is given here.

Experiments:
[1] = target: Hepatocyte nuclear factor 4-gamma (Homo sapiens) (UniProt Q14541); test: Effect on HNF4G(NR2A2) dependent reporter activity in HEK293 cells at 20 uM; assay type: cell-based
In short: (§1)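 Specificity panel covering all 48 human nuclear receptors. HEK293 cells cotransfected with Gal4 DNA-binding domain–nuclear receptor fusions and a luciferase reporter. Compound tested at a single 20 μM concentration. Mean ± s.e.m., n=3.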

[2] = target: Nuclear receptor subfamily 0 group B member 2 (Homo sapiens) (UniProt Q15466); test: Effect on SHP(NR0B2) dependent reporter activity in HEK293 cells at 20 uM; assay type: cell-based
Chain of Nuclear receptor subfamily 0 group B member 2 (Homo sapiens) (Q15466 whole entry, the tested form may be a part): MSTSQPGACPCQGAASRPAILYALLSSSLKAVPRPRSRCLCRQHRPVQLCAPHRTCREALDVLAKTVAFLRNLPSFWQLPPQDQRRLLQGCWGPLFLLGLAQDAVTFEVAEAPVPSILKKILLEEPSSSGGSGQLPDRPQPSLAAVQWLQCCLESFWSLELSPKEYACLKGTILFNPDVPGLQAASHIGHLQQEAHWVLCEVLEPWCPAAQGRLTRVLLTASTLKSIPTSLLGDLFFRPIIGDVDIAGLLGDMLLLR
In short: (§2)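 Cotransfection assay in HEK293 cells with Gal4 DNA-binding domain–nuclear receptor fusions, covering a panel of all 48 human nuclear receptors. Compounds were tested at 20 μM, with reporter luciferase as the read-out. Mean ± s.e.m., n=3.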

[3] = target: Nuclear receptor subfamily 1 group I member 2 (Homo sapiens, UniProt O75469); test: Effect on PXR(NR1I2) dependent reporter activity in HEK293 cells at 20 uM; assay type: cell-based; conditions: hek293, 20 µM; in short: as §1
[4] = target: Estrogen receptor (Homo sapiens) (UniProt P03372); test: Effect on ESR1(NR3A1) dependent reporter activity in HEK293 cells at 20 uM; assay type: cell-based; in short: as §1
Chain of Estrogen receptor (Homo sapiens) (P03372 whole entry): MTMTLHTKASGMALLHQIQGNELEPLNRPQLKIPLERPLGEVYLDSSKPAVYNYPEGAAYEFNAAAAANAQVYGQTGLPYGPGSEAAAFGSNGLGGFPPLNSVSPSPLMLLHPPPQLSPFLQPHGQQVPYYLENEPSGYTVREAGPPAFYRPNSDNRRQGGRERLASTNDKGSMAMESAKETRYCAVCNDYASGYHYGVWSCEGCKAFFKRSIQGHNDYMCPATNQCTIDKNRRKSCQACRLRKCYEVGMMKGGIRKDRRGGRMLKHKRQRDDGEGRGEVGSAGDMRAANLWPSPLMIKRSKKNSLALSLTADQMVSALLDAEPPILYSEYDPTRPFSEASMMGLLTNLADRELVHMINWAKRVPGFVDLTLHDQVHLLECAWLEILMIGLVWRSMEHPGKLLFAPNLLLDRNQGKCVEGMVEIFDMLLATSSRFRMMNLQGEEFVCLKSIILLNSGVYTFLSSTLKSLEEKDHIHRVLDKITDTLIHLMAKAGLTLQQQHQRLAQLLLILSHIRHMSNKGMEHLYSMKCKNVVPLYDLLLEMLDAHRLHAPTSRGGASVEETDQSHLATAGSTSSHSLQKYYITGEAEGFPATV

[5] = target: Nuclear receptor ROR-alpha (Homo sapiens) (UniProt P35398); test: Effect on RORA(NR1F1) dependent reporter activity in HEK293 cells at 20 uM; assay type: cell-based; in short: as §1
Chain of Nuclear receptor ROR-alpha (Homo sapiens) (P35398 whole entry): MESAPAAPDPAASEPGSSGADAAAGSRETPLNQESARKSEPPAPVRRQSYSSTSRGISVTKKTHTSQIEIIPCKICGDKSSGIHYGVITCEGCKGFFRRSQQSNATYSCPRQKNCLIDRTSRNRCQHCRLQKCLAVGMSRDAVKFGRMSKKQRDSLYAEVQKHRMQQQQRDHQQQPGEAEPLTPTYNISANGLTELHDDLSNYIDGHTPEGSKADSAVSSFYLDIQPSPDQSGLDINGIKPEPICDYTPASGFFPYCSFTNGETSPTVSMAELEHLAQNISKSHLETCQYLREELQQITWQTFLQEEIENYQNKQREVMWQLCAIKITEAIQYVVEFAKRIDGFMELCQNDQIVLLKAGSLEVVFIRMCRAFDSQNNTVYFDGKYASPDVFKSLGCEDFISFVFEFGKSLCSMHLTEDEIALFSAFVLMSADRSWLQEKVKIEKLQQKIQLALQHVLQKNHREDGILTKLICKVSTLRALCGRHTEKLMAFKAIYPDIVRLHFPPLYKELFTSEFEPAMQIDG

[6] = Plasma concentration after 8 hours at 100mg/kg ip dose (10mg/ml solution in 15% Cremophor); assay type: ADME, organism-based; conditions: mouse, read-out: Conc_plasma
In short: (§3)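 Single 100 mg/kg i.p. dose given to mice as a 10 mg/ml solution in 15% Cremophor. Plasma drug concentration (μM) was measured at 2 and 8 h post-injection. Mean ± s.e.m., n=3.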

[7] = target: Nuclear receptor subfamily 0 group B member 1 (Homo sapiens) (UniProt P51843); test: Effect on DAX1(NR0B1) dependent reporter activity in HEK293 cells at 20 uM; assay type: cell-based; in short: as §1
[8] = target: Thyroid hormone receptor beta (Homo sapiens) (UniProt P10828); test: Effect on THRB(NR1A2) dependent reporter activity in HEK293 cells at 20 uM; assay type: cell-based; in short: as §2
Chain of Thyroid hormone receptor beta (Homo sapiens) (P10828 whole entry): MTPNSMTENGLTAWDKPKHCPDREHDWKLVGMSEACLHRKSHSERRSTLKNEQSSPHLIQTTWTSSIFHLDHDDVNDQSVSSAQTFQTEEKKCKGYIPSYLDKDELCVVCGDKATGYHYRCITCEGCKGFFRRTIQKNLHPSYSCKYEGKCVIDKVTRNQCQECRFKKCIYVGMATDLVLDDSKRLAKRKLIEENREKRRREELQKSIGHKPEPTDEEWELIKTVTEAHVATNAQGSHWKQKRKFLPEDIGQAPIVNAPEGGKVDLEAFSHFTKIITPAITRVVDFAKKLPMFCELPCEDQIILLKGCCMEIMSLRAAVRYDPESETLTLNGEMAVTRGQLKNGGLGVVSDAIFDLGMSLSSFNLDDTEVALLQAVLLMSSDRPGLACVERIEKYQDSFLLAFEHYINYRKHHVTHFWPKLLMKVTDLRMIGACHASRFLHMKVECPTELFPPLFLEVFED

[9] = target: Nuclear receptor subfamily 6 group A member 1 (Homo sapiens) (UniProt Q15406); test: Effect on GCNF(NR6A1) dependent reporter activity in HEK293 cells at 20 uM; assay type: cell-based; in short: as §1
[10] = Plasma concentration after 1 hour at 10mg/kg ip dose (10mg/ml suspension in 10%DMSO/10%Tween80); assay type: ADME, organism-based; conditions: mouse, read-out: Conc_plasma
In short: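 Mice received a single 10 mg/kg i.p. dose as a 10 mg/ml suspension in DMSO/Tween80/water (10/10/80). Plasma was sampled at 1, 2, 4 and 8 h post-injection and drug concentration reported in μM. Mean ± s.e.m., n=3.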

[11] = target: Hepatocyte nuclear factor 4-alpha (Homo sapiens) (UniProt P41235); test: Effect on HNF4A(NR2A1) dependent reporter activity in HEK293 cells at 20 uM; assay type: cell-based; in short: as §1
[12] = target: Thyroid hormone receptor alpha (Homo sapiens) (UniProt P10827); test: Effect on THRA(NR1A1) dependent reporter activity in HEK293 cells at 20 uM; assay type: cell-based; in short: as §2
[13] = target: Peroxisome proliferator-activated receptor delta (Homo sapiens) (UniProt Q03181); test: Effect on PPARD(NR1C2) dependent reporter activity in HEK293 cells at 20 uM; assay type: cell-based; in short: as §1
Chain of Peroxisome proliferator-activated receptor delta (Homo sapiens) (Q03181 whole entry): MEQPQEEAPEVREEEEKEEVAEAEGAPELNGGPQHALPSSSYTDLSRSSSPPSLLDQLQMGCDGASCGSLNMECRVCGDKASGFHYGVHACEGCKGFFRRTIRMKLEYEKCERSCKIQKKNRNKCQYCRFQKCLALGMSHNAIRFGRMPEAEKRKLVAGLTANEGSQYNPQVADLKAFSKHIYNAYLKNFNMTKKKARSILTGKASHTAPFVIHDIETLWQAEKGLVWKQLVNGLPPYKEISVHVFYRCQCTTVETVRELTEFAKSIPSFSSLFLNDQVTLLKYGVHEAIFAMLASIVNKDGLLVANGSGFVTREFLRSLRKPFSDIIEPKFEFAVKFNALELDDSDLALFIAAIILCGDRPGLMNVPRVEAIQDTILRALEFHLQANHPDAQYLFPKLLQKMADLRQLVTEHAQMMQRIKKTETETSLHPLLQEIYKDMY

[14] = target: Oxysterols receptor LXR-beta (Homo sapiens) (UniProt P55055); test: Effect on LXRB(NR1H2) dependent reporter activity in HEK293 cells at 20 uM; assay type: cell-based; in short: as §1
Chain of Oxysterols receptor LXR-beta (Homo sapiens) (P55055 whole entry): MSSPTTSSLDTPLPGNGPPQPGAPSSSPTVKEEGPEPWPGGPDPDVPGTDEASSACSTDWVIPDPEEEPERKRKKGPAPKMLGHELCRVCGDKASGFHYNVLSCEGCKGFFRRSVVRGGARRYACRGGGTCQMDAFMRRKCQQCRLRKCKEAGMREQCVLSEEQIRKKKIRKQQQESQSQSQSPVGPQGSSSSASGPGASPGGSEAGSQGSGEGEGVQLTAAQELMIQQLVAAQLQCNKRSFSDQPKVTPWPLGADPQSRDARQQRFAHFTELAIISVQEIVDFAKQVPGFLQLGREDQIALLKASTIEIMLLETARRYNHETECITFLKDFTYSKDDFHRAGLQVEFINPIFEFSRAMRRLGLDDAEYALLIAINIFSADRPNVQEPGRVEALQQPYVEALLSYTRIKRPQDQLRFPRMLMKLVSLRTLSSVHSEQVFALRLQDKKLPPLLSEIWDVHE

[15] = target: Estrogen-related receptor gamma (Homo sapiens) (UniProt P62508); test: Effect on ERR3(NR3B3) dependent reporter activity in HEK293 cells at 20 uM; assay type: cell-based; in short: as §1
[16] = target: Nuclear receptor subfamily 1 group I member 3 (Homo sapiens, UniProt Q14994); test: Effect on CAR(NR1I3) dependent reporter activity in HEK293 cells at 20 uM; assay type: cell-based; conditions: hek293, 20 µM; in short: as §1
[17] = target: Retinoic acid receptor RXR-beta (Homo sapiens) (UniProt P28702); test: Effect on RXRB(NR2B2) dependent reporter activity in HEK293 cells at 20 uM; assay type: cell-based; in short: as §1
[18] = target: Peroxisome proliferator-activated receptor alpha (Homo sapiens) (UniProt Q07869); test: Effect on PPARA(NR1C1) dependent reporter activity in HEK293 cells at 20 uM; assay type: cell-based; in short: as §1
[19] = target: Retinoic acid receptor RXR-gamma (Homo sapiens) (UniProt P48443); test: Effect on RXRG(NR2B3) dependent reporter activity in HEK293 cells at 20 uM; assay type: cell-based; in short: as §1
Chain of Retinoic acid receptor RXR-gamma (Homo sapiens) (P48443 whole entry): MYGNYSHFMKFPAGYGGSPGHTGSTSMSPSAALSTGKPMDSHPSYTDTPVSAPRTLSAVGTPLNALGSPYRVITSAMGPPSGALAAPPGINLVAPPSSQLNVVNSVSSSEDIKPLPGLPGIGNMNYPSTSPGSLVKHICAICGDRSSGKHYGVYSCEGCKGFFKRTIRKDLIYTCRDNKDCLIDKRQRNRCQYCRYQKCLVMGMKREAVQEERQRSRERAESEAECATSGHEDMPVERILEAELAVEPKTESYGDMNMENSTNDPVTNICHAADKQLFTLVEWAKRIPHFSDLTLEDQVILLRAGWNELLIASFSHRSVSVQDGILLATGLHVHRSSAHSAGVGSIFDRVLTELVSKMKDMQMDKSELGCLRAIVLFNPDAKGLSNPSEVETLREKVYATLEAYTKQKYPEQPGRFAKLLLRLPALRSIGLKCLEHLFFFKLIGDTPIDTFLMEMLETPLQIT

[20] = target: Nuclear receptor subfamily 1 group D member 1 (Homo sapiens) (UniProt P20393); test: Recruitment of co-repressor NcoR1 to REV-ERB-alpha; assay type: functional
In short: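 Biochemical corepressor-interaction assay using Luminex bead technology, measuring compound-dependent recruitment of an NCoR CoRNR box peptide to REV-ERBα. Mean ± s.e.m., n=3.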

[21] = Plasma concentration after 2 hours at 100mg/kg ip dose (10mg/ml solution in 15% Cremophor); assay type: ADME, organism-based; conditions: mouse, read-out: Conc_plasma; in short: as §3
[22] = target: Nuclear receptor subfamily 1 group D member 2 (Homo sapiens, UniProt Q14995); test: Increased REV-ERB-beta LBD dependent repressor activity in HEK293 cell reporter assay; assay type: cell-based
Chain of Nuclear receptor subfamily 1 group D member 2 (Q14995 whole entry, the tested form may be a part): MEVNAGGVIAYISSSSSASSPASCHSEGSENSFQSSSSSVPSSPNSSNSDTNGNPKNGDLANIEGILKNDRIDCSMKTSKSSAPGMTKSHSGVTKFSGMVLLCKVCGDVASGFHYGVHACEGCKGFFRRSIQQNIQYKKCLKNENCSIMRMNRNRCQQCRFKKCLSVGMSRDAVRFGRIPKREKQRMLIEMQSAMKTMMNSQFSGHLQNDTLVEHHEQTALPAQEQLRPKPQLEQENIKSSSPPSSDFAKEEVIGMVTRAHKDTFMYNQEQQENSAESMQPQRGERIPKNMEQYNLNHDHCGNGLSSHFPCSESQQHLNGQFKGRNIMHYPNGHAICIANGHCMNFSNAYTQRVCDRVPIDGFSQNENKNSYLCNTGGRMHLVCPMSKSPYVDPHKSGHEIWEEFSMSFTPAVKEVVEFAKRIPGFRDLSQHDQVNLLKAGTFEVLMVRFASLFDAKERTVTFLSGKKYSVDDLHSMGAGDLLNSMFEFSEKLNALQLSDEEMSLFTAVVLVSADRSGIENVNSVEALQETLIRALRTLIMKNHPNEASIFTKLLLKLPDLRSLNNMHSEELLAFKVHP

[23] = target: COUP transcription factor 2 (Homo sapiens) (UniProt P24468); test: Effect on TFCOUP2(NR2F2) dependent reporter activity in HEK293 cells at 20 uM; assay type: cell-based; in short: as §2
[24] = target: Nuclear receptor subfamily 4 group A member 3 (Homo sapiens) (UniProt Q92570); test: Effect on NOR1(NR4A3) dependent reporter activity in HEK293 cells at 20 uM; assay type: cell-based; in short: as §1
Chain of Nuclear receptor subfamily 4 group A member 3 (Homo sapiens) (Q92570 whole entry): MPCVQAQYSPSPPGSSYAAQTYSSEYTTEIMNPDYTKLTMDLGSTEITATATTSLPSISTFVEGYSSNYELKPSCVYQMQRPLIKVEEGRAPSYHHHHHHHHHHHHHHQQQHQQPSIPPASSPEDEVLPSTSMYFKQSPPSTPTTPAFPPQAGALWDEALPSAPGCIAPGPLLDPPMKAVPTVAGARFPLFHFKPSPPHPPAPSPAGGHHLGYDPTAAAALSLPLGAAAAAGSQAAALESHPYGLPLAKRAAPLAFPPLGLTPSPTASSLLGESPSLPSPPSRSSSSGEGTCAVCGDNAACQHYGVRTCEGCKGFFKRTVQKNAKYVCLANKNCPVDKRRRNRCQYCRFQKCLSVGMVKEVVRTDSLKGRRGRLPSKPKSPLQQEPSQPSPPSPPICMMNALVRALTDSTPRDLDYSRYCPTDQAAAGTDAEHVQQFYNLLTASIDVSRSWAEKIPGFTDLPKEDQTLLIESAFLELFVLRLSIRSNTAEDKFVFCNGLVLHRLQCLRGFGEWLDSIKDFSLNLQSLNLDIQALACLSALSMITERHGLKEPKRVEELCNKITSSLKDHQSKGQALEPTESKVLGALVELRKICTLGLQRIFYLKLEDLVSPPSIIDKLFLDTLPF

Chain of Hepatocyte nuclear factor 4-gamma (Homo sapiens) (Q14541 whole entry, the tested form may be a part): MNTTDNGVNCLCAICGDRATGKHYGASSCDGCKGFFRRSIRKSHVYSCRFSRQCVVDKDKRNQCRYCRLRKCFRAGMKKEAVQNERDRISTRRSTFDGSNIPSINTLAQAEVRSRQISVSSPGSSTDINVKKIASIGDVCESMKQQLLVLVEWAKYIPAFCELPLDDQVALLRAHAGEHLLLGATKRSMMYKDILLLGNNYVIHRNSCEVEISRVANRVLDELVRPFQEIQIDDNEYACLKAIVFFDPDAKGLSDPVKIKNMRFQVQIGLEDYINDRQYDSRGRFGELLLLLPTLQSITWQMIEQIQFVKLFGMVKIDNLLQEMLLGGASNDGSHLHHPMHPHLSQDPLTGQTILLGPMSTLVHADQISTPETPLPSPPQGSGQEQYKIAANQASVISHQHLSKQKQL

SMILES | inhibition [1] | inhibition [2] | Inhibition [3] | inhibition [4] | inhibition [5] | concentration at 8 h [6] | inhibition [7] | inhibition [8] | inhibition [9] | concentration at 1 h [10] | inhibition [11] | inhibition [12] | inhibition [13] | inhibition [14] | inhibition [15] | Inhibition [16] | inhibition [17] | inhibition [18] | inhibition [19] | NcoR1_recruitment [20] | further results
CCOC(=O)N1CCC(CN(Cc2ccc(Cl)cc2)Cc2ccc([N+](=O)[O-])s2)C1 (stereo not drawn) [SR9009] | inactive | inactive | Not Active | inactive | inactive | 1500 nM | inactive | inactive | inactive | 1400 nM | inactive | inactive | inactive | inactive | inactive | Not Active | inactive | inactive | inactive | Dose-dependent effect | concentration at 2 h [21]: 22900 nM; IC50 [22]: 800 nM (agonist); inhibition [23]: inactive; inhibition [24]: inactive
CCCCCNC(=O)N1CCC(CN(Cc2ccc(Cl)cc2)Cc2ccc([N+](=O)[O-])s2)C1 (stereo not drawn) [SR9011] | inactive | inactive | Not Active | inactive | inactive | 740 nM | inactive | inactive | inactive | 1550 nM | inactive | inactive | inactive | inactive | inactive | Not Active | inactive | inactive | inactive | Dose-dependent effect | concentration at 2 h [21]: 15300 nM; IC50 [22]: 560 nM (agonist); inhibition [23]: inactive; inhibition [24]: inactive
